# Screening results as filed in PubChem BioAssay.
# Only some compounds are listed: those with a hit (about 2.1% of all), similar ones and a draw of the others.
# VIM-2 inh = blocks Pseudomonas aeruginosa VIM-2 metallo-beta-lactamase. purified VIM-2, nitrocefin hydrolysis, epi-absorbance fluorescence. inhibition, % at 5.6 µM. actives 0.89% (n = 290,000);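 active = inhibition above the mean of all tested compounds plus 3 SD, cutoff set per screening run, cut at about 7.5% in these data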;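 note: red hydrolysis product quenches plate fluorescence so inhibitors raise well fluorescence; 0% = enzyme with DMSO and 100% = DMSO without enzyme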
# bovine MsrA act = bovine methionine sulfoxide reductase A activation; purified bovine MsrA, absorbance read-out; activation, % at 10.6 µM; actives 0.3% (n = 360,000); AID 602163; in the data active = activation above about 7.5%;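 note: 0% = vehicle and 100% = reference activator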
# PKA-R2B activ = activators of human PKA-R2B complex; P22694+P31323; PKA-R2B holoenzyme dissociation, Cy5-IP20 fluorescence polarization; R2B truncated from residue 108, S112A mutant; 0% DMSO only, 100% 113 µM cGMP; activation, % at 11.4 µM; actives 0.079% (n = 340,000); AID 504700;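 active = activation above a cutoff set at the mean over all compounds plus 3 SD, cut at about 18% in these data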;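 note: higher means more holoenzyme dissociation and a rise in polarization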
# Target sequence (P31323 whole entry, looked up, other chains not shown, the tested form may be a part): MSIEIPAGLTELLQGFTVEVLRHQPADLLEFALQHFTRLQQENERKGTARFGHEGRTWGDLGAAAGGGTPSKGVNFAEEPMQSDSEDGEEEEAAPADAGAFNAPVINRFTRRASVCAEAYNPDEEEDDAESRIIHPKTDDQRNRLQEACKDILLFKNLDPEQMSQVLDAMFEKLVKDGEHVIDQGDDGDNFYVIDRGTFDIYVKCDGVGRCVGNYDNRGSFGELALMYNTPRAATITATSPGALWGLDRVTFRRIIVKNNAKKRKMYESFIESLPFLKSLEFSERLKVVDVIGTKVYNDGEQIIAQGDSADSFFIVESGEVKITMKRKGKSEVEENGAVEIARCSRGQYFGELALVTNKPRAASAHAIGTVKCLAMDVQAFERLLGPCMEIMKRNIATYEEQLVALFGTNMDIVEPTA
# PKA-R1A act = activates the PKA-R1A holoenzyme complex; P00514+P68181; PKA-R1A dissociation, Cy5-IP20 fluorescence polarization; scaled: DMSO 0%, 113 µM cGMP 100%; activation, % at 11.4 µM; actives 0.083% (n = 340,000); AID 504707;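 active = percent activation above the mean of all tested compounds plus 3 SD, cut at about 19% in these data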;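 note: higher means more PKAc released from R1A so a rise in polarization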
# IMP-1 inhibitor = blocks Pseudomonas aeruginosa IMP-1 metallo-beta-lactamase; purified IMP-1, nitrocefin hydrolysis, epi-absorbance fluorescence; inhibition, % at 5.6 µM; actives 0.45% (n = 290,000); AID 1556;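 active = inhibition above the mean plus 3 SD of all compounds in the same screening run, cut at about 4.5% in these data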;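 note: 0% = IMP-1 with DMSO and 100% = DMSO wells lacking enzyme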
#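 Test system: recombinant IMP-1 enzyme, purified / Medium: HEPES buffer pH 7.1 with ZnSO4 and Brij 35 / Doses: single dose, 5.6 µM / Times: 25 °C, 15 min preincubation, 25 min reaction / Detection: Epi-absorbance via hydrolysed-nitrocefin quenching of white-plate fluorescence, 480/530 nm, EDTA stop / Evaluation: percent inhibition from optical density relative to buffer-blank wells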
# MsrA inh = bovine MsrA inhibition; inhibition, % at 15.5 µM; purified bovine MsrA, absorbance read-out; actives 0.75% (n = 360,000);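 note: 0% = vehicle wells with enzyme and 100% = reference inhibitor wells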
# MsrA conf = confirmation of bovine MsrA inhibitors. shares compounds with MsrA inh. purified bovine MsrA, absorbance read-out. inhibition, % at 15.5 µM. actives 41% (n = 2,300);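 note: coupled to thioredoxin reductase with NADPH and selenocystamine and DMSO as substrate; 0% = vehicle only and 100% = full effect of reference inhibitor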
# * = called active by the depositor; . = not tested or not shown. Cut-off read from the data, not from the text of the source, unless noted: active = inhibition above about 4.5%; inactive = the rest.
SMILES,VIM-2 inh,bovine MsrA act,PKA-R2B activ,PKA-R1A act,IMP-1 inhibitor,MsrA inh,MsrA conf
C#CCOC(=O)/C(=C/C=C/c1ccccc1)NC(=O)c1ccccc1,-1.5,-6.1,-10.6,-8.6,-1.2,5.2*,3.4
O=C1CCCc2nc(N3CCCCC3)sc21,-2.0,-2.6,-7.8,-3.8,-3.2,5.8*,5.2*
Cc1cc(C(=O)N/N=C/C=C/c2ccc([N+](=O)[O-])cc2)n[nH]1,-2.2,-12.0,-9.4,-3.8,-2.0,7.6*,7.9*
CC(=O)Nc1ccc(/C=N/NC(=S)NC(C)C)cc1,-1.8,-0.8,-11.2,-15.8,-4.1,8.9*,3.8
O=C(CN1CCN(Cc2ccccc2)CC1)N/N=C/C=C/c1ccco1,-4.7,-9.1,9.7,-12.4,-1.6,5.8*,4.5
C/C(CC(C)C)=N\Nc1ccc(S(N)(=O)=O)cc1[N+](=O)[O-],-3.2,-4.8,8.2,-5.9,-3.5,11.4*,5.6*
CNc1nc(N)c([N+](=O)[O-])c(NCCO)n1,-2.7,-5.9,-0.4,-8.6,-1.4,5.0*,4.1
COn1c(-c2ccc(Cl)cc2)nc2ncccc21,-0.9,-1.2,4.6,-1.1,-3.1,0.8,.
CC(C)c1c(O)nc(SCC(=O)N2CCCCC2)[nH]c1=O,-0.7,-2.4,3.1,-2.4,-2.1,3.0,.
COc1cccc(C=Nc2cccc3c(=O)[nH][nH]c(=O)c23)c1O,-4.5,-4.3,9.6,3.3,0.0,1.3,.
O=C(C[C@@H]1C[C@H]2c3cc(NC(=O)NC4CCCCC4)ccc3O[C@H]2[C@H](CO)O1)NC1CCCCC1,.,-0.2,-9.0,1.9,.,-0.4,.
O=C(O)c1ccc(NS(=O)(=O)c2ccc3c(c2)C(=O)c2ccccc2C3=O)cc1,3.7,-8.3,.,.,0.4,23.6*,14.9*
Cc1cc(C(=O)Nc2nnc(C3CCCCC3)s2)no1,-3.4,-3.1,6.5,14.7,-4.9,1.6,.
O=C(O)c1cc(-c2ccccc2)nc2nc(N3CCCCC3)sc12,-1.6,.,.,.,-0.2,5.8*,2.1
CCCCC1(C2CCCC2)NC(=O)NC1=O (stereo unspecified),.,4.7,0.9,-15.4,.,-0.5,.
CCCC(=O)N1CCC1(C)C(=O)Nc1scc(C)c1C#N (stereo unspecified),.,-4.3,.,.,.,.,.
CCCn1c(N2CCN(Cc3ccc(Cl)cc3)CC2)nc2ccccc21,-1.8,-1.2,9.1,3.2,-0.2,0.2,.
O=C1NCCN(CC2CCN(CC3CCCC3)CC2)C1=O,.,-7.7,-5.5,-6.0,.,-0.8,.
Cc1ccsc1/C=N/NC(=O)C1CC(=O)N(c2ccc(F)cc2)C1 (stereo unspecified),-1.8,-2.2,-1.8,-2.9,-1.8,3.0,.
CC1Cc2ccccc2N1C1=NS(=O)(=O)c2ccccc21 (stereo unspecified),-1.8,-0.5,2.5,-1.1,-3.6,1.7,.
CN(C)c1ccc(/C=C(\NC(=O)c2ccccc2)C(=O)N/N=C/c2ccc(C(=O)O)cc2)cc1,-1.2,-4.4,6.7,-1.4,-3.5,5.7*,5.4*
Cc1ccc(C(=O)N/N=C/C=C/c2ccccc2)cc1,-2.9,-5.0,-10.0,-9.3,-2.9,4.9*,4.6*
O=c1[nH]c(/C=C/c2ccc([N+](=O)[O-])cc2)c([N+](=O)[O-])c(=O)[nH]1,-0.6,-5.8,-8.6,-0.7,-3.9,5.4*,5.6*
COc1ccc(-c2csc(C)n2)cc1Br,-1.2,-4.3,0.2,-0.3,-2.5,7.9*,5.2*
Cc1ccc(-c2ccc(/C=N/N=C3/NC(=O)C(CC(=O)O)S3)o2)c([N+](=O)[O-])c1 (stereo unspecified),-4.1,-5.5,-10.7,-1.1,-4.5,5.9*,6.8*
SMILES,VIM-2 inh,bovine MsrA act,PKA-R2B activ,PKA-R1A act,IMP-1 inhibitor,MsrA inh,MsrA conf
Cc1ccccc1-c1n[nH]c(=S)n1/N=C/C=C/c1ccco1,-0.9,-0.3,-5.2,-4.0,-1.0,4.7*,4.5
O=C(NCc1nnnn1-c1ccc(F)cc1)C1CC(=O)N(c2ccc(F)cc2)C1 (stereo unspecified),.,-0.4,-1.9,-11.2,.,0.6,.
CNC(=S)N/N=C/c1ccc(-c2cccc(C(=O)O)c2)o1,-1.9,-8.3,-1.7,-3.7,-2.1,4.9*,6.2*
CC(=O)c1cccc(Nc2cc(C)nc3c(C)cc(C)cc23)c1,10.0*,-6.5,-3.0,10.9,-3.1,5.9*,1.6
NC(=S)N/N=C/c1cccc(/C=N/NC(N)=S)c1,-1.2,-1.2,2.8,0.6,-2.5,2.1,.
Cc1cc(C(=O)N/N=C/C=C/c2ccc(Br)cc2)n[nH]1,-5.5,-3.2,-2.7,7.5,0.3,6.0*,3.0
CC(NC(=O)c1ccccc1)c1nnc(SCC(=O)NC2CCCC2)n1C (stereo unspecified),-1.3,-14.9,7.3,10.1,-0.5,-0.4,.
CC1CC(C)C[N+](=C2C=C(N3CCCC3)CC(C)(C)C2)C1 (stereo unspecified),2.6,-10.3,3.5,15.8,-0.5,5.8*,4.5
Cc1ccc2oc(=O)c3cc(C(=O)NCCN4CCc5ccccc5C4)sc3c2c1,3.4,-6.3,2.2,5.4,-3.9,2.2,.
C/C(=N\Nc1nnc2c3ccccc3n(C)c2n1)c1ccc(C)o1,0.4,-2.5,8.5,-2.8,-1.5,5.6*,2.0
S=C(NCc1ccccn1)Nc1cccc(Cl)c1,-1.9,-3.7,-8.7,-11.2,-4.3,-0.6,.
CC1CN(C(=O)COC(=O)/C=C/c2ccccc2)CC(C)O1 (stereo unspecified),.,-1.4,-5.7,-11.3,.,-0.1,.
CC[C@H](C)[C@H]1CNC(=S)N1CC1CCN(CCCCc2ccccc2)CC1,.,-2.2,5.9,-7.5,.,-1.2,.
Cc1ccc2nc(-c3ccc(SCC(=O)N4CCc5ccccc54)nc3)[nH]c2c1,-3.6,-4.7,1.0,-5.9,-0.7,-0.1,.
CC(=O)N1c2ccccc2NC2=C(C(=O)CCC2)C1c1ccco1 (stereo unspecified),-2.3,-16.7,0.2,-1.2,-2.5,4.9*,2.7
c1ccc2nc(-c3nc4ccccc4[nH]3)ccc2c1,-3.7,-3.5,-0.2,3.2,-5.8,5.0*,4.7*
CN[C@H]1C[C@@H](c2ccccc2Br)N(C(C)=O)C[C@H]1CO,.,.,.,.,.,0.0,.
CSc1ccc(/C=C(/NC(=O)c2ccco2)C(=O)N2CCOCC2)cc1,-1.4,-0.3,-4.0,-8.0,-1.4,5.0*,1.5
COc1cc(/C=N/NC(=S)Nc2cccc(C(=O)O)c2)ccc1O,2.5,-5.6,-4.5,2.3,-4.5,5.1*,5.6*
CC(C)CCNC(=O)COc1ccc2c3c(c(=O)oc2c1)CCC3,3.4,-3.1,1.2,7.8,-0.3,0.8,.
Nc1nc(N)nc(-c2ccccn2)n1,-1.6,3.6,-10.3,2.6,-10.3,0.3,.
COc1ccccc1NC(=O)C(C)OC(=O)C1CCN(S(=O)(=O)c2ccccc2C(F)(F)F)CC1 (stereo unspecified),.,2.0,-4.0,-17.6,.,-0.4,.
COC(=O)C1=C(C)N(C)C(=NCc2cccc(C(F)(F)F)c2)NC1c1ccc(Cl)cc1 (stereo unspecified),.,.,.,.,.,-1.4,.
